# Test results published in ChEMBL document CHEMBL5724801, “EUbOPEN Chemogenomics Library - Multiplex” (2024).
# Several values for one entry are separate records, joined by “and”; a condition that tells them apart may be missing. Equal values may be shown once.
# System: HEK-293T
# Experiment: Multiplex assay against HEK293T
# Format: toxicity, cell-based
# Settings: human
# In short: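 Values for tubulin, mitochondrial-mass and membrane-permeability phenotypes are per cents of cells with healthy nuclei. These cells were identified by CellPathfinder machine-learning gating of live cells that had been stained at seeding with Hoechst33342, BioTracker Green Microtubule Cytoskeleton Dye, MitoTracker Red and Annexin V Alexa Fluor 680 and imaged on a CQ1 microscope at 37°C and 5% CO2 after compound addition. The gating first set Hoechst high-intensity objects apart from normal cells, then split normal cells into healthy, pyknosed or fragmented nuclei, and pyknosed cells into mitotic or apoptotic.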
# [1] = 12 h, 1 µM, compound concentration 1 uM
# [2] = 12 h, 10 µM, compound concentration 10 uM
# [3] = 24 h, 1 µM, compound concentration 1 uM
# [4] = 24 h, 10 µM, compound concentration 10 uM
# [5] = 48 h, 1 µM, compound concentration 1 uM
# [6] = 48 h, 10 µM, compound concentration 10 uM
smiles,measurement,setting,value
Cc1onc(-c2ccccc2Cl)c1C(=O)N(C)c1ccc(Cl)cc1,Population Apoptotic (%),[1],35% and 37%
same,Population Fragmented Nuclei (%),[1],8% and 3%
same,Population Healthy Nuclei (%),[1],79% and 84%
same,Population Hoechst High Intensity Objects (%),[1],9% and 6%
same,Population Membrane Permeable-Phenotype (%),[1],0%
same,Population Mitochondria Different-Phenotype (%),[1],41% and 59%
same,Population Mitotic Cells (%),[1],64% and 62%
same,Population Normal (%),[1],90% and 93%
same,Population Pyknosed Nuclei (%),[1],12%
same,Population Tubulin-Different-Phenotype (%),[1],25%
same,Total Cell Count,[1],375 and 320
same,Population Apoptotic (%),[2],38% and 45%
same,Population Fragmented Nuclei (%),[2],7% and 4%
same,Population Healthy Nuclei (%),[2],79% and 80%
same,Population Hoechst High Intensity Objects (%),[2],12% and 6%
same,Population Membrane Permeable-Phenotype (%),[2],0%
same,Population Mitochondria Different-Phenotype (%),[2],49% and 65%
same,Population Mitotic Cells (%),[2],61% and 54%
same,Population Normal (%),[2],87% and 93%
same,Population Pyknosed Nuclei (%),[2],13% and 14%
same,Population Tubulin-Different-Phenotype (%),[2],43% and 35%
same,Total Cell Count,[2],357 and 330
same,Population Apoptotic (%),[3],23% and 42%
same,Population Fragmented Nuclei (%),[3],9% and 5%
same,Population Healthy Nuclei (%),[3],81%
same,Population Hoechst High Intensity Objects (%),[3],5% and 3%
same,Population Membrane Permeable-Phenotype (%),[3],1%
same,Population Mitochondria Different-Phenotype (%),[3],21% and 44%
same,Population Mitotic Cells (%),[3],76% and 57%
same,Population Normal (%),[3],94% and 96%
same,Population Pyknosed Nuclei (%),[3],9% and 12%
same,Population Tubulin-Different-Phenotype (%),[3],14% and 18%
same,Total Cell Count,[3],523 and 383
same,Population Apoptotic (%),[4],45% and 29%
same,Population Fragmented Nuclei (%),[4],8% and 7%
same,Population Healthy Nuclei (%),[4],79% and 82%
same,Population Hoechst High Intensity Objects (%),[4],5% and 3%
same,Population Membrane Permeable-Phenotype (%),[4],1% and 0%
same,Population Mitochondria Different-Phenotype (%),[4],32% and 47%
same,Population Mitotic Cells (%),[4],54% and 70%
same,Population Normal (%),[4],94% and 96%
same,Population Pyknosed Nuclei (%),[4],12% and 9%
same,Population Tubulin-Different-Phenotype (%),[4],20%
same,Total Cell Count,[4],478 and 413
same,Population Apoptotic (%),[5],21% and 31%
same,Population Fragmented Nuclei (%),[5],14% and 11%
same,Population Healthy Nuclei (%),[5],79% and 82%
same,Population Hoechst High Intensity Objects (%),[5],2%
same,Population Membrane Permeable-Phenotype (%),[5],0% and 1%
same,Population Mitochondria Different-Phenotype (%),[5],11% and 23%
same,Population Mitotic Cells (%),[5],78% and 68%
same,Population Normal (%),[5],97%
same,Population Pyknosed Nuclei (%),[5],6% and 5%
same,Population Tubulin-Different-Phenotype (%),[5],9% and 12%
same,Total Cell Count,[5],932 and 620
same,Population Apoptotic (%),[6],33% and 20%
same,Population Fragmented Nuclei (%),[6],14% and 12%
same,Population Healthy Nuclei (%),[6],76% and 81%
same,Population Hoechst High Intensity Objects (%),[6],3%
same,Population Membrane Permeable-Phenotype (%),[6],1% and 0%
same,Population Mitochondria Different-Phenotype (%),[6],16% and 25%
same,Population Mitotic Cells (%),[6],66% and 79%
same,Population Normal (%),[6],96%
same,Population Pyknosed Nuclei (%),[6],8% and 6%
same,Population Tubulin-Different-Phenotype (%),[6],15% and 16%
same,Total Cell Count,[6],755 and 652
O=C(Nc1ccccc1Br)N[C@@H]1CCN(c2ccc(C(F)(F)F)cn2)C1 [SB-705498],Population Apoptotic (%),[1],7.52% and 7.03%
same,Population Fragmented Nuclei (%),[1],0.88% and 1.23%
same,Population Hoechst High Intensity Objects (%),[1],0.29% and 0%
same,Population Membrane Permeable-Phenotype (%),[1],0.99% and 0%
same,Population Mitochondria Different-Phenotype (%),[1],31.53% and 18.75%
same,Population Mitotic Cells (%),[1],92.48% and 92.97%
same,Population Normal (%),[1],99.71% and 100%
same,Population Pyknosed Nuclei (%),[1],39.23% and 79.01%
same,Total Cell Count,[1],340 and 162
same,Population Apoptotic (%),[2],12.68% and 20.16%
same,Population Fragmented Nuclei (%),[2],2.69% and 4.05%
same,Population Hoechst High Intensity Objects (%),[2],1.52% and 0%
same,Population Membrane Permeable-Phenotype (%),[2],0.9% and 7.69%
same,Population Mitochondria Different-Phenotype (%),[2],31.53% and 23.08%
same,Population Mitotic Cells (%),[2],87.32% and 79.84%
same,Population Normal (%),[2],98.48% and 100%
same,Population Pyknosed Nuclei (%),[2],54.62% and 87.16%
same,Population Tubulin-Different-Phenotype (%),[2],17.12% and 46.15%
same,Total Cell Count,[2],264 and 148
same,Population Apoptotic (%),[3],16.92% and 17.07%
same,Population Fragmented Nuclei (%),[3],1.6% and 1.17%
same,Population Healthy Nuclei (%),[3],75.22% and 26.9%
same,Population Hoechst High Intensity Objects (%),[3],0.18% and 0%
same,Population Membrane Permeable-Phenotype (%),[3],2.37% and 2.17%
same,Population Mitochondria Different-Phenotype (%),[3],11.37% and 2.17%
same,Population Mitotic Cells (%),[3],83.08% and 82.93%
same,Population Normal (%),[3],99.82% and 100%
same,Population Tubulin-Different-Phenotype (%),[3],10.9% and 6.52%
same,Population Apoptotic (%),[4],24.63% and 21.09%
same,Population Fragmented Nuclei (%),[4],1.27% and 4.24%
same,Population Hoechst High Intensity Objects (%),[4],0%
same,Population Membrane Permeable-Phenotype (%),[4],0%
same,Population Mitochondria Different-Phenotype (%),[4],24.71% and 20%
same,Population Mitotic Cells (%),[4],75.37% and 78.91%
same,Population Normal (%),[4],100%
same,Population Pyknosed Nuclei (%),[4],34.01% and 77.58%
same,Population Tubulin-Different-Phenotype (%),[4],37.65% and 16.67%
same,Total Cell Count,[4],394 and 165
same,Population Apoptotic (%),[5],9.6% and 17.81%
same,Population Fragmented Nuclei (%),[5],2.88% and 0.56%
same,Population Healthy Nuclei (%),[5],86.22% and 58.66%
same,Population Hoechst High Intensity Objects (%),[5],0%
same,Population Membrane Permeable-Phenotype (%),[5],6.98% and 0.95%
same,Population Mitochondria Different-Phenotype (%),[5],12.34% and 27.62%
same,Population Mitotic Cells (%),[5],90.4% and 82.19%
same,Population Normal (%),[5],100%
same,Population Fragmented Nuclei (%),[6],1.84% and 0.57%
same,Population Healthy Nuclei (%),[6],83.54% and 53.41%
same,Population Hoechst High Intensity Objects (%),[6],0%
same,Population Membrane Permeable-Phenotype (%),[6],4.13% and 5.32%
same,Population Mitochondria Different-Phenotype (%),[6],29.2% and 45.74%
same,Population Mitotic Cells (%),[6],95.28% and 80.25%
same,Population Normal (%),[6],100%
COc1cc(C(=O)N(CCCc2ccccc2)Cc2ccc(CC(=O)O)cc2)cc(OC)c1C,Population Apoptotic (%),[1],45% and 44%
same,Population Fragmented Nuclei (%),[1],7% and 6%
same,Population Healthy Nuclei (%),[1],82% and 84%
same,Population Hoechst High Intensity Objects (%),[1],5% and 4%
same,Population Membrane Permeable-Phenotype (%),[1],0%
same,Population Mitochondria Different-Phenotype (%),[1],47% and 50%
same,Population Mitotic Cells (%),[1],55%
same,Population Normal (%),[1],94% and 95%
same,Population Pyknosed Nuclei (%),[1],10% and 9%
same,Population Tubulin-Different-Phenotype (%),[1],31% and 19%
same,Total Cell Count,[1],395 and 410
same,Population Apoptotic (%),[2],30% and 47%
same,Population Fragmented Nuclei (%),[2],6% and 4%
same,Population Healthy Nuclei (%),[2],77% and 82%
same,Population Hoechst High Intensity Objects (%),[2],8% and 6%
same,Population Membrane Permeable-Phenotype (%),[2],1% and 0%
same,Population Mitochondria Different-Phenotype (%),[2],46% and 67%
same,Population Mitotic Cells (%),[2],70% and 52%
same,Population Normal (%),[2],91% and 93%
same,Population Pyknosed Nuclei (%),[2],15% and 13%
same,Population Tubulin-Different-Phenotype (%),[2],52% and 44%
same,Total Cell Count,[2],431 and 438
same,Population Apoptotic (%),[3],32% and 48%
same,Population Fragmented Nuclei (%),[3],7%
same,Population Healthy Nuclei (%),[3],78% and 82%
same,Population Hoechst High Intensity Objects (%),[3],5% and 3%
same,Population Membrane Permeable-Phenotype (%),[3],0%
same,Population Mitochondria Different-Phenotype (%),[3],27% and 26%
same,Population Mitotic Cells (%),[3],67% and 51%
same,Population Normal (%),[3],94% and 96%
same,Population Pyknosed Nuclei (%),[3],14% and 9%
same,Population Tubulin-Different-Phenotype (%),[3],15% and 10%
same,Total Cell Count,[3],483 and 507
same,Population Apoptotic (%),[4],34% and 42%
same,Population Fragmented Nuclei (%),[4],7%
same,Population Healthy Nuclei (%),[4],80% and 79%
same,Population Hoechst High Intensity Objects (%),[4],7% and 6%
same,Population Membrane Permeable-Phenotype (%),[4],0%
same,Population Mitochondria Different-Phenotype (%),[4],39% and 50%
same,Population Mitotic Cells (%),[4],65% and 57%
same,Population Normal (%),[4],92% and 93%
same,Population Pyknosed Nuclei (%),[4],12%
same,Population Tubulin-Different-Phenotype (%),[4],43% and 38%
same,Total Cell Count,[4],549 and 526
same,Population Apoptotic (%),[5],30% and 26%
same,Population Fragmented Nuclei (%),[5],12% and 9%
same,Population Healthy Nuclei (%),[5],77% and 83%
same,Population Hoechst High Intensity Objects (%),[5],1% and 3%
same,Population Membrane Permeable-Phenotype (%),[5],1%
same,Population Mitochondria Different-Phenotype (%),[5],16% and 17%
same,Population Mitotic Cells (%),[5],69% and 73%
same,Population Normal (%),[5],98% and 96%
same,Population Pyknosed Nuclei (%),[5],9% and 7%
same,Population Tubulin-Different-Phenotype (%),[5],11% and 9%
same,Total Cell Count,[5],812 and 753
same,Population Apoptotic (%),[6],32% and 33%
same,Population Fragmented Nuclei (%),[6],12% and 15%
same,Population Healthy Nuclei (%),[6],76% and 75%
same,Population Hoechst High Intensity Objects (%),[6],4% and 8%
same,Population Membrane Permeable-Phenotype (%),[6],1%
same,Population Mitochondria Different-Phenotype (%),[6],29% and 37%
same,Population Mitotic Cells (%),[6],67% and 66%
same,Population Normal (%),[6],95% and 91%
same,Population Pyknosed Nuclei (%),[6],11% and 9%
same,Population Tubulin-Different-Phenotype (%),[6],29% and 34%
same,Total Cell Count,[6],729 and 632
